This is one part of a sample in which hits are shown more often than they occur.
CHOP inhibitor: CHOP inhibition in unfolded protein response; CHO-K1 CHOP-promoter luciferase, tunicamycin-induced, 15-18 h; inhibition, % at 10 µM; 220,000 tested, 3.8% active; AID 2732;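 active = compounds that reduced the stress-induced luciferase reporter signal by more than about 70% of percent inhibition, limit read from the data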;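 also: 0% = tunicamycin plus vehicle and 100% = wells without tunicamycin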
VLA-4 inh: inhibition in a human VLA-4 binding assay; VLA-4 expressing cells, ligand binding flow cytometry; inhibition, % (about 7 µM as worked out from the volumes in the protocol); 330,000 tested, 0.2% active; in the data active = inhibition above about 50%
Beta2AR agonist: agonists of human beta-2 adrenergic receptor inducing internalization. Am2.2-beta2AR cells, FAP receptor internalization, flow cytometry. 340,000 tested, 0.43% active. response, % (test concentration not listed). AID 504454;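 active = response above a set limit, near 3 SD of response in nonfluorescent compounds, cut at about 42% in these data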
Target sequence (P07550 whole entry, looked up): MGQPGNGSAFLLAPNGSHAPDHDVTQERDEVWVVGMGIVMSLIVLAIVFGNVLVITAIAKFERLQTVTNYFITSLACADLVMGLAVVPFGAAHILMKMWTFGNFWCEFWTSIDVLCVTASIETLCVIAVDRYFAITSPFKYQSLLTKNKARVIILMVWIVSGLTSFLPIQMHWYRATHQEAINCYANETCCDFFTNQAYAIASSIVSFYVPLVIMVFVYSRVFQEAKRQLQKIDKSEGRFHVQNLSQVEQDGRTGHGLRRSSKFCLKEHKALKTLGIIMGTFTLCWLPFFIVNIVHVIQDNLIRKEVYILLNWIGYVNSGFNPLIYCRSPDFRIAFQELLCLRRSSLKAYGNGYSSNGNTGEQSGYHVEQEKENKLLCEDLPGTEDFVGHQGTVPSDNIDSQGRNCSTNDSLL
CHOP UPR activ: apoptotic UPR (CHOP) activation; CHO-CHOP luciferase reporter, luminescence; percent of tunicamycin response over DMSO baseline; activation, % at 10 µM; 330,000 tested, 0.34% active; AID 449763;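 active = at 10 µM dose, activation of 40% or more, normalized to positive control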;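 also: 100% = tunicamycin at 10 µg/mL and 0% = DMSO alone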
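Assay system: CHO cells with stable CHOP pathway luciferase reporter; Buffer or medium: F12 plus 10% serum; Times: 16-18 h cell attachment, then 6 h compound exposure, 37 °C; Signal: luciferase luminescence; Read-out basis: percent activation relative to tunicamycin control; Control set: tunicamycin high control, DMSO low control.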
XBP1 UPR activ: adaptive UPR (XBP1) activation. activation, % at 20 µM. CHO-XBP1 luciferase reporter, IRE1-XBP1 UPR activation, luminescence; percent of tunicamycin response, DMSO as zero. 330,000 tested, 0.33% active;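 active = versus positive control, 20 µM dose yields 30% or more activation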;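 also: 100% = tunicamycin at 10 µg/mL and 0% = DMSO only wells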
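Material: CHO cell line with stable XBP1 luciferase reporter; buffer or medium: F12 medium containing 10% fetal bovine serum; compound: single point, 20 µM final compound, 1% DMSO; incubation: 6 h treatment, 37 °C; measured by: glow luminescence from Steady-Glo reagent; evaluation: activation, % of tunicamycin; control set: tunicamycin high, DMSO low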
B2AR ag CP1: agonists of human beta-2 adrenergic receptor. shares compounds with Beta2AR agonist. Am2.2-beta2AR cells, FAP surface receptor, flow cytometry; stronger effect = lower value. percent response (surface receptor), % at 10 µM. 1,100 tested, 25% active. AID 540358;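 active = surface receptor percent response at or below 58%, roughly 3 SD from nonfluorescent compounds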
FAP fluor counter: fluorescence artifact in beta-2AR agonist FAP counterscreen | 1,100 tested, under 10 active | Am2.2 cells, FAP fluorogen flow cytometry; stronger effect = lower value | shares compounds with Beta2AR agonist | calls only at 10 µM | AID 588765;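 active = percent response below a set limit in fluorescence channel 1 and below 50% in channel 8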
Numbers without * were called inactive; i = inactive; . = not tested or not shown.

SMILES | CHOP inhibitor | VLA-4 inh | Beta2AR agonist | CHOP UPR activ | XBP1 UPR activ | B2AR ag CP1 | FAP fluor counter
Cc1ccc(OCc2nnc(SCc3nc4ccccc4[nH]3)n2Cc2ccco2)cc1 | 36.0 | 7.7 | 103.8* | 4.9 | -5.4 | 20.4* | i
Cc1cnc(NC(=O)Cc2ccccc2Cl)s1 | . | 19.3 | -8.3 | 2.2 | -5.7 | . | .
CCOC(=O)CSc1nnc2c(n1)C1(C)CCC2C1(C)C (stereo not drawn) | 36.2 | -33.2 | 6.4 | -0.7 | 1.6 | . | .
c1ccc(-c2noc(CSc3nnc(Cc4cccs4)n3-c3ccccc3)n2)cc1 | 13.6 | 6.2 | 2.1 | 0.8 | -0.4 | . | .
COC(=O)[C@]1(C)N[C@H](CN(C)C(=O)COc2ccccc2)[C@@H]2C(=O)N(C)C(=O)[C@@H]21 | . | -2.5 | -9.9 | -1.7 | -3.2 | . | .
O=[N+]([O-])c1ccc2nc(CCCc3nc4ccc([N+](=O)[O-])cc4[nH]3)[nH]c2c1 | 8.4 | -1.8 | 54.4* | 2.4 | -0.9 | 120.9 | i
CCN(C(=O)CN1C(=O)NC2(CCc3ccccc32)C1=O)C1CCCCC1 (stereo not drawn) | . | 1.0 | -9.7 | 0.3 | -4.6 | . | .
COc1ccc(OCC(=O)Nc2ccc3c(c2)nc(CCN2CCN(C)CC2)n3C)cc1 | . | 4.4 | 52.4* | -0.3 | -5.5 | 107.5 | i
Cc1cc(Br)ccc1OCc1nnc(-c2ccccc2)o1 | . | . | -4.2 | . | . | 118.0 | i
CN(C)S(=O)(=O)c1cccc(NC(=O)c2ccc(N3CCOCC3)c([N+](=O)[O-])c2)c1 | -7.6 | 7.9 | 44.7* | 0.7 | 2.3 | 52.9* | i
CS(=O)(=O)N(CC(=O)N1CCOCC1)c1cccc(F)c1 | . | 0.0 | -3.2 | 1.7 | -3.8 | . | .
O=C(COc1cc(F)ccc1[N+](=O)[O-])NCC1CCCO1 (stereo not drawn) | . | -3.6 | -9.7 | 0.2 | -0.3 | . | .
O=c1cc(C(F)(F)F)nc(SCc2cccnc2)[nH]1 | . | 11.1 | 0.1 | 1.2 | 7.7 | . | .
NC(=S)N/N=C/c1ccccc1OC(=O)c1cc2ccccc2oc1=O | . | 5.0 | 0.2 | 4.0 | -0.7 | 101.6 | i
CCOC(=O)c1ccc(NC(=O)Cn2nnc(-c3ccccc3)n2)cc1 | 61.1 | 3.7 | 64.5* | -3.0 | -1.2 | 1.2* | i
Cc1cc(CN(C)C(=O)CC2C(=O)NCCN2Cc2ccc(-c3ccccc3)cc2)on1 (stereo not drawn) | . | 4.7 | 46.1* | -2.3 | -1.9 | 90.2 | i
COc1ccc(-c2onc(C)c2-c2ccc(C(=O)OC(C)C)o2)c(O)c1 | 81.8* | 16.7 | 3.6 | -1.3 | -2.4 | 117.6 | i
C(#Cc1ccccc1)C[N+]1(CC#Cc2ccccc2)CCCC1 | 11.8 | 7.8 | 4.9 | 0.2 | 1.0 | . | .
CCN(CC)S(=O)(=O)c1cccc(-n2c(O)c(C=Nc3ccccc3C(=O)O)c3ccccc3c2=O)c1 | -14.0 | 5.2 | 47.2* | 1.7 | 0.9 | 99.2 | i
Cn1c(=S)c2[nH]c(SCCN3CCCC3)nc2n(C)c1=O | -10.9 | 11.6 | -2.8 | 1.1 | -4.5 | 115.2 | i
O=C(Nc1nnc(-c2ccc3c(c2)CCCC3)o1)c1ccccc1Cl | 40.7 | -15.9 | 12.1 | -3.3 | 2.0 | . | .
Oc1ccccc1-n1nc2ccc3nonc3c2n1 | -0.2 | 3.1 | 0.9 | 4.9 | 0.1 | . | .
COc1cccc(NC2c3ccccc3C(=O)N2Cc2ccco2)c1 (stereo not drawn) | 22.9 | -1.8 | 68.7* | 0.0 | -2.4 | 103.6 | i
Cc1cccc(Nc2nnc(-c3ccc(C(=O)N4C[C@H]5C[C@H](C4)c4cccc(=O)n4C5)cc3)c3ccccc23)c1 | 12.6 | 5.8 | 84.7* | -0.4 | -0.3 | 15.8* | i
Cc1ccccc1Cn1c(=N)n(CC(=O)c2ccc([N+](=O)[O-])cc2)c2ccccc21 | 83.5* | 7.1 | 54.8* | . | . | 22.2* | i
SMILES | CHOP inhibitor | VLA-4 inh | Beta2AR agonist | CHOP UPR activ | XBP1 UPR activ | B2AR ag CP1 | FAP fluor counter
Cc1cn2c(nc1=O)OC1CC2OC1CO (stereo not drawn) | 16.6 | 23.7 | -3.1 | -0.5 | 1.3 | . | .
Cc1ccc(Cn2ccc(NC(=O)c3cc4nc(-c5ccco5)cc(C(F)(F)F)n4n3)n2)cc1 | 92.8* | -10.9 | 111.8* | 1.3 | 5.0 | 7.1* | i
CCOC(=O)CSc1ccc(-c2nc3ccccc3[nH]2)cn1 | 40.8 | 10.1 | 45.5* | 1.6 | 1.7 | 107.2 | i
Cc1ccc(C(C)C)c(OCc2n[nH]c(=S)o2)c1 | 34.8 | 23.4 | -1.4 | 1.3 | -1.4 | . | .
C=CCN(C(=O)c1ccc2c(c1)nnn2C)c1ccccc1 | . | -10.0 | -16.8 | -0.4 | 0.3 | . | .
CC(=O)OCC(=O)[C@@]1(O)CC[C@H]2[C@@H]3CCC4=CC(=O)CC[C@]4(C)[C@H]3[C@@H](O)C[C@@]21C | 30.9 | 24.5 | 4.5 | 0.0 | -6.4 | . | .
CCn1c(COc2ccc(Cl)cc2)nnc1SCc1nc2ccccc2[nH]1 | 30.3 | -7.2 | -2.9 | 10.8 | 1.4 | . | .
COc1cc(/C=C/C(=O)OCC(=O)c2c(N)n(C)c(=O)n(C)c2=O)ccc1OC(F)F | 15.1 | 1.9 | -9.0 | 2.4 | 1.3 | . | .
Clc1cccc(C2Nc3cccc4cccc(c34)N2)c1Cl | . | 3.7 | 5.6 | 0.0 | 2.1 | 93.8 | i
O=C(CSCc1ccc(Cl)cc1Cl)Nc1nccs1 | 4.8 | 10.7 | 53.9* | -0.6 | -3.3 | 94.2 | i
CCSc1nnc(NC(=O)C2CCCCC2C(=O)O)s1 (stereo not drawn) | 13.7 | 1.4 | 12.2 | -0.7 | 1.3 | . | .
Cc1c(Cl)cccc1NC(=O)CNC(=O)C1CCN(C(=O)Nc2ccccc2)CC1 | . | 13.5 | 4.2 | -0.7 | -3.5 | . | .
NC(=O)CC(NC(=O)Cc1cccc2ccccc12)c1ccc(NCCCN2CCCC2=O)c([N+](=O)[O-])c1 (stereo not drawn) | . | -1.9 | 103.0* | 0.0 | 3.3 | 16.7* | i
O=C(NCCCNC(=O)c1ccco1)c1ccc(F)cc1 | . | 17.3 | -8.2 | -0.3 | -8.1 | . | .
Cc1cc(C)cc(N(CC(=O)Nc2ccc(C(F)(F)F)cc2)S(=O)(=O)c2c(C)[nH]c(=O)[nH]c2=O)c1 | . | -11.0 | -6.4 | -1.3 | -2.4 | . | .
CCOc1cccc(C(=O)Nc2ccc3oc(-c4cccnc4)nc3c2)c1 | 14.7 | 1.6 | 7.1 | 2.8 | 2.3 | 103.0 | i
CN(C)c1ccc(-c2nnn(CC(=O)Nc3ccccc3N3CCOCC3)n2)cc1 | 24.9 | 4.3 | -14.0 | 2.9 | -1.7 | 105.2 | i
Cc1ccc(OC(C)C(=O)Nc2ccc(S(=O)(=O)N3CCOCC3)cc2)cc1 (stereo not drawn) | . | 32.8 | 3.4 | -0.5 | -2.2 | . | .
